Screening data deposited in PubChem by several laboratories.
UPR XBP1 act – activators of adaptive arm of unfolded protein response (XBP1) | CHO-XBP1 luciferase reporter, IRE1-XBP1 UPR activation, luminescence; percent of tunicamycin response, DMSO as zero | activation, % at 20 µM | hit rate 0.33% among 330,000;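 active means versus positive control, 20 µM dose yields 30% or more activation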;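 further: 100% = tunicamycin at 10 µg/mL and 0% = DMSO only wells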
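Material: CHO cell line with stable XBP1 luciferase reporter; schedule: 16-18 h cell attachment at 37 °C, then 6 h compound exposure; signal: glow luminescence from Steady-Glo reagent; medium: serum-containing F12 medium, 10% FBS; benchmarks: tunicamycin 10 µg/mL and vehicle-only wells; read-out: percent activation relative to tunicamycin reference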
Mdm2 MdmX PPI – disrupts the human Mdm2-MdmX interaction; SaOS-2 split-luciferase Mdm2/MdmX complementation, luminescence; O15151+Q00987; AID 485346; inhibition, % at 8 µM; hit rate 3% among 330,000;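 active means inhibition of at least 50% at 8 µM in the primary screen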
Granule exo inh – blocks lytic granule exocytosis | inhibition, % at 10 µM | AID 651702 | TALL-104 LAMP-1 surface exposure, flow cytometry; cells stimulated with thapsigargin and PMA | hit rate 0.66% among 360,000;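 active means inhibition above about 55%, limit read from the data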
CHOP UPR activ – activators of apoptotic arm of unfolded protein response (CHOP); CHO-CHOP luciferase reporter, UPR activation, luminescence; percent of tunicamycin response over DMSO baseline; activation, % at 10 µM; hit rate 0.34% among 330,000;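 active means at 10 µM dose, activation of 40% or more, normalized to positive control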;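 further: 100% = tunicamycin at 10 µg/mL and 0% = DMSO alone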
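System: CHO-CHOP luciferase reporter cell line | Buffer or medium: F12 medium containing 10% fetal bovine serum | Doses: One dose, 10 µM in 0.5% DMSO | Times: 6 h compound exposure at 37 °C after overnight seeding | Signal: Luciferase luminescence | Read-out: % activation vs tunicamycin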
ABHD5 PLIN5 PPI – blocks binding of human ABHD5 to perilipin-5 | Q00G26+Q8WTS1 | Split G. princeps luciferase complementation, luminescence, 4 h | inhibition, % at 4 µM | hit rate 0.78% among 360,000 | AID 602281;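 active means inhibition above the mean inhibition across every tested compound plus 3 SD, cut at about 22% in these data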;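 further: 0% = DMSO only wells and the 100% control is not disclosed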
Mdm2-MdmX conf – human Mdm2/MdmX binding inhibition, confirmed; shares compounds with Mdm2 MdmX PPI; luminescent assay; inhibition, % at 8 µM; hit rate 55% among 10,000; in the data active means inhibition above about 40%
Full FLuc ctr – inhibits full-length luciferase, flagging false Mdm2/MdmX hits; shares compounds with Mdm2 MdmX PPI; SaOS-2 full-length luciferase counterscreen, luminescence; inhibition, % at 8 µM; hit rate 77% among 6,200; AID 504607;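 active means mean inhibition at 8 µM reaching about 37%, which flags the compound as non-specific, limit read from the data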;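 further: p53-null SaOS-2 cells with luciferase driven by a doxycycline-inducible promoter; compound on cells about two nights before reading with doxycycline added after day one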
Active calls of the source: *; . = not tested or not shown. Shown are actives, neighbours in structure and some others; about 4% of the full set was active somewhere.

SMILES | UPR XBP1 act | Mdm2 MdmX PPI | Granule exo inh | CHOP UPR activ | ABHD5 PLIN5 PPI | Mdm2-MdmX conf | Full FLuc ctr
Cn1nc(C(=O)NNC(=O)c2cccc(Cl)c2)c2ccccc2c1=O | 2 | 17 | -2 | -1 | 2 | . | .
Cc1cc(C)cc(NC2=CC(=O)CC(c3ccco3)C2)c1 (stereo not given) | -1 | 6 | 6 | 2 | 4 | . | .
Nc1c(S(=O)(=O)c2ccccc2)c2nc3ccccc3nc2n1/N=C/c1cccc(O)c1 | 2 | 67* | 2 | 4 | -5 | 15 | .
CCCCNc1c2c3c(cccc3n(C)c1=O)C(=O)c1ccccc1-2 | 0 | 51* | 16 | -1 | -1 | 33 | .
Cc1ccc(Cl)cc1NC(=S)N(Cc1cccnc1)Cc1ccccc1Cl | -1 | 4 | -1 | 6 | -2 | . | .
Clc1ccc(C(c2ccccc2)N2CCNCC2)cc1 (stereo not given) | 0 | 62* | 7 | 0 | 4 | 47* | 76*
O=c1c(OC2OC(CO)C(O)C(O)C2OC2OC(CO)C(O)C(O)C2O)c(-c2ccc(O)cc2)oc2cc(O)cc(O)c12 (stereo not given) | -1 | 18 | 4 | 1 | 6 | . | .
Cc1cc(C(=O)N/N=C/c2cc(Br)ccc2OC(=O)c2ccccc2Cl)n[nH]1 | 2 | 57* | -1 | 1 | -8 | 46* | 53*
O=C(NN1C(=O)C2C3C=CC(C4CC34)C2C1=O)c1ccc(Cl)cc1Cl (stereo not given) | 2 | 16 | 0 | -2 | 6 | . | .
CCOC(=O)c1c(C)oc2c1C(=O)c1ccccc1C2=O | 2 | 54* | 3 | 2 | -12 | 25 | .
Cc1cc2nc(C)n(CCCN)c2cc1C | 4 | -21 | 1 | 0 | 1 | . | .
CCOc1ccc(N(C)S(=O)(=O)c2ccc(-c3cc(C)no3)s2)cc1 | -1 | 61* | 8 | 1 | -3 | 53* | 84*
CCOc1cc2[nH]c(=S)n(CCc3ccc(OC)c(OC)c3)c(=O)c2cc1OCC | 6 | 83* | 1 | 2 | 5 | -8 | .
COc1ccccc1C1c2ccc3ccccc3c2Oc2ncn(CCN(C)C)c(=N)c21 (stereo not given) | 3 | 100* | 46 | 2 | 22 | 85* | 38*
Cc1csc(NC(=O)c2ccc[nH]c2=O)n1 | -4 | -42 | 6 | 7 | -2 | . | .
COC(=O)c1ccc(/C=N/N2CCN(Cc3ccc(C)cc3C)CC2)cc1 | -2 | 17 | 11 | 3 | 7 | . | .
Cn1c(=O)n(C)c2cc(NC(=O)c3cc4ccccc4o3)ccc21 | 8 | 51* | 2 | 10 | -4 | -10 | .
O=C(Nc1ccc(Oc2ncnc3cc(Cl)ccc23)nc1)c1cccs1 | 7 | 78* | -9 | 2 | -5 | 73* | 102*
COc1ccccc1/C=C/C(=O)c1c2c(c(C)[nH]c1=O)CCCC2 | -1 | 85* | 0 | 2 | 11 | 99* | 56*
CC(CCc1ccc(O)cc1)NCCC(c1ccccc1)c1ccccc1 (stereo not given) | -1 | 51* | 7 | 1 | 8 | 29 | .
COc1ccc(S(=O)(=O)NCC(=O)N(CC(=O)NCC2CCCO2)c2cc(C)ccc2C)cc1 (stereo not given) | -1 | -1 | -2 | -4 | -7 | . | .
Clc1ccccc1/C=C/c1nc(-c2ccccn2)no1 | -10 | 66* | -2 | -7 | 2 | 54* | 95*
O=C(Cn1cnc2sc(-c3ccccc3)cc2c1=O)NCCc1ccccc1 | 0 | 93* | -3 | -1 | -7 | 35 | 98*
CCOC(=O)Cn1nnnc1CN(Cc1cccs1)Cc1cc2cc(C)ccc2[nH]c1=O | 0 | 5 | 0 | -2 | -5 | . | .
COc1cc(/C=C/C(=O)/C=C(O)/C=C/c2ccc(O)c(OC)c2)ccc1O | 3 | 66* | 69* | -1 | 13 | 19 | .
SMILES | UPR XBP1 act | Mdm2 MdmX PPI | Granule exo inh | CHOP UPR activ | ABHD5 PLIN5 PPI | Mdm2-MdmX conf | Full FLuc ctr
COc1ccc(C(=O)NNC2=C(C(=O)C(F)(F)F)CCC2)cc1 | -1 | 68* | 0 | 2 | -2 | 38 | 97*
Cc1ccc(S(=O)(=O)N2CCN(CC(=O)N/N=C\c3ccc(Cl)c([N+](=O)[O-])c3)CC2)cc1 | -4 | 64* | -2 | 6 | 0 | 17 | .
O=C(OCCN1C(=O)c2cccc3c(N4CCOCC4)ccc(c23)C1=O)c1ccc(Cl)cc1 | 10 | 73* | 4 | 2 | -3 | 53* | 69*
CCC(C)n1c(=O)c(C(=O)Nc2ccccc2S(N)(=O)=O)c(O)c2ccccc21 (stereo not given) | -1 | 57* | 12 | 3 | 3 | 56* | 31
Cc1cccc(/C=N/NC(=O)Cc2ccc(Cl)cc2)c1O | -6 | 64* | -2 | 1 | -2 | 42* | 30
Cc1cccc(C(=O)NCCc2nnc(SCC(=O)Nc3nc(C)cs3)n2C)c1 | -2 | -27 | -1 | -1 | -9 | . | .
COc1ccc(-c2csc(NC(=O)c3ccc(OCC(=O)N4CCOCC4)c(OC)c3)n2)cc1OC | 6 | 58* | 2 | 1 | 5 | 39 | .
Cc1ccc(C(=O)NCC#N)cc1 | 0 | -4 | -2 | 0 | 0 | . | .
C=CCc1cccc(/C=N/NC(=O)C(C)Nc2ccc(C)cc2)c1O (stereo not given) | 0 | 70* | 0 | -1 | 7 | 67* | 42*
NNC(=O)CNc1cccc(Br)c1 | -1 | 17 | -4 | -1 | -1 | . | .
O=C1NN(c2cccc(Br)c2)C(=O)/C1=C\c1ccccc1 | -1 | 13 | -3 | 4 | -2 | . | .
Cc1ccc(-c2nn3c(C)nnc3c3ccccc23)cc1S(=O)(=O)NC(C)c1ccccc1 (stereo not given) | 7 | 62* | -3 | 5 | 3 | 30 | .
O=C(O)c1cccc(Nc2nc(-c3cccnc3)nc3ccccc23)c1 | 1 | -6 | 2 | -2 | 3 | . | .
CN(C(=O)c1ccc2c(=O)n3c(nc2c1)CCCCC3)c1ccccc1Cl | 2 | 3 | 0 | 3 | -9 | . | .
COc1cc(/C=C(\C#N)c2nc3ccccc3[nH]2)cc(Br)c1OCc1ccccc1 | 8 | 20 | -8 | 10 | -5 | . | .
CCN1C(=O)[C@@H]2[C@@H](c3ccc(-c4ccc(Cl)c(Cl)c4)c(OC)c3)N3CCCC[C@@]3(C(=O)OC)[C@@H]2C1=O | 1 | 53* | -5 | 2 | -1 | 17 | .
O=C(Nc1ccccc1-c1nc2ccccc2s1)c1cccnc1Cl | 0 | 7 | 1 | 2 | -2 | . | .
COc1ccc(NC(=O)c2cc(-c3ccncc3)nc3ccc(Br)cc23)cc1OC | -2 | 97* | 3 | 0 | 9 | 11 | .
Cc1nc(Nc2nc(CSc3nc4ccccc4[nH]3)cc(=O)[nH]2)nc2ccccc12 | 6 | 55* | 2 | 2 | 5 | 65* | 61*
